Calls of active or inactive are those of the source. No cut-off for these calls is given here. Peptide text beside a SMILES is read from it. * marks the point of attachment. Cbz = O=C(OCc1ccccc1)*
How the values were obtained:
Homo sapiens [1] = species on record: Homo sapiens; test: Inhibition of proteasome in human MDA-MB-231 cells assessed as increase in CHOP protein levels at 5 uM after 8 hrs by Western blot analysis; type: cell-based
Outline: (§1)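 Cells treated for 8 h in DMEM with 10% FBS, with DMSO negative control, CB-5083 (1.0 μM) positive control and MG132 (5.0 μM) comparator. Lysed by sonication in SDS sample buffer and run on 4–20% SDS-PAGE. Immunoblotted with anti-XBP1s, ATF4, CHOP (1:1000) and β-actin loading control, then HRP secondaries (1:3000) and chemiluminescence.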

SF-268 = test: Cytotoxicity against human SF268 cells after 72 hrs by resazurin/AlamarBlue dye-based fluorescence assay; type: functional, cell-based; conditions: SF-268, 72 h
Outline: (§2)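 Serial dilutions of compound or DMSO vehicle added to triplicate wells in RPMI-1640 with 10% FBS, 72 h at 37 °C. Resazurin (AlamarBlue) dye then added at 1:10 dilution, 4 h more at 37 °C, fluorescence read at Ex/Em 560/590. Mean fluorescence per well compared with DMSO-treated wells as relative viable cell number; doxorubicin positive control.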

Homo sapiens [2] = species on record: Homo sapiens; test: Inhibition of proteasome in human MDA-MB-231 cells assessed as increase in XBP1 protein levels up to 20 uM after 8 hrs by Western blot analysis; type: cell-based; outline: as §1
PC-3M = test: Cytotoxicity against human PC3M cells after 72 hrs by resazurin/AlamarBlue dye-based fluorescence assay; type: functional, cell-based; outline: as §2
Homo sapiens [3] = species on record: Homo sapiens; test: Inhibition of proteasome in human MDA-MB-231 cells assessed as UPR activation by measuring increase in ATF4 protein levels up to 20 uM after 8 hrs by Western blot analysis; type: cell-based; outline: as §1
Fibroblast [4] = test: Induction of heat-shock response in mouse fibroblasts harboring reporter construct encoding enhanced green fluorescent protein at 1.25 to 5 uM after overnight incubation by fluorescence assay; type: functional, cell-based
Outline: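 Reporter fibroblasts carry EGFP driven by a minimal consensus heat-shock element. Seeded at 20 000 cells/well and attached overnight. Serial 2-fold dilutions added in triplicate, with DMSO (≤0.1%) as negative control and monocillin I as positive control. Incubated overnight, rinsed with PBS, fluorescence read at 485/525 nm. Reported as mean ± SD of triplicates, also as a percentage of the DMSO control; three independent experiments.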

NCI-H460 = test: Cytotoxicity against human NCI-H460 cells after 72 hrs by resazurin/AlamarBlue dye-based fluorescence assay; type: functional, cell-based; conditions: NCI-H460, 72 h; outline: as §2
MDA-MB-231 = test: Cytotoxicity against human MDA-MB-231 cells after 72 hrs by resazurin/AlamarBlue dye-based fluorescence assay; type: functional, cell-based; conditions: MDA-MB-231, 72 h; outline: as §2
Homo sapiens [5] = species on record: Homo sapiens; test: Inhibition of proteasome in human MDA-MB-231 cells assessed as increase in CHOP protein levels up to 20 uM after 8 hrs by Western blot analysis; type: cell-based; outline: as §1
[6] = target: Transitional endoplasmic reticulum ATPase (Homo sapiens) (UniProt P55072); test: Inhibition of p97 in human MDA-MB-231 cells assessed as UPR activation by measuring increase in CHOP protein levels up to 20 uM after 8 hrs by Western blot analysis; type: cell-based
Chain of Transitional endoplasmic reticulum ATPase (Homo sapiens) (P55072 2-806 limits assumed): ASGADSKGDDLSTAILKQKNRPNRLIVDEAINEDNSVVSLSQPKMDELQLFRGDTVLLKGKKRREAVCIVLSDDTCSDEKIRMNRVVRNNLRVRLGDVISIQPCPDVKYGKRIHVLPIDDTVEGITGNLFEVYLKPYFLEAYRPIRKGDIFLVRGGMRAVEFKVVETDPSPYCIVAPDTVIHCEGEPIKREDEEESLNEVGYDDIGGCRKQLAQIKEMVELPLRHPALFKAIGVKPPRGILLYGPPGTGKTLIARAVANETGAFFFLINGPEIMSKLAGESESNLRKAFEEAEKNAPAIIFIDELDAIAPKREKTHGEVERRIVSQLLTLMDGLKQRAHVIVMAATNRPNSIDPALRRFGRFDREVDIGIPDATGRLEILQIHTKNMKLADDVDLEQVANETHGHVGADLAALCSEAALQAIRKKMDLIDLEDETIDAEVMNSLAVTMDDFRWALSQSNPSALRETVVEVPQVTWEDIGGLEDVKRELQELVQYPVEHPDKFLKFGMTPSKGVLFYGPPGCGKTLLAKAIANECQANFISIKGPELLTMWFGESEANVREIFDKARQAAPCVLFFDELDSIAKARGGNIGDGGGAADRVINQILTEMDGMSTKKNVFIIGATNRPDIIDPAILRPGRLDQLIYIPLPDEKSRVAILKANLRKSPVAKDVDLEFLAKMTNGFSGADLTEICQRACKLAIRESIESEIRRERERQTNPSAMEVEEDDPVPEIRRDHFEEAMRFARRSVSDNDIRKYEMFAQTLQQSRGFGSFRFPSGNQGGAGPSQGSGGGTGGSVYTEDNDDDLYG
Outline: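 MDA-MB-231 cells were treated for 8 h in DMEM with 10% FBS, then harvested in SDS sample buffer, sonicated and cleared. Lysates were run on 4–20% SDS-PAGE and transferred to nitrocellulose. Blots were blocked in 5% milk and probed for CHOP, XBP1s and ATF4 (1:1000), with β-actin as loading control. Detection was by chemiluminescence. DMSO served as negative control, with CB-5083 (1.0 μM) and MG132 (5.0 μM) as comparators.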

Fibroblast [7] = test: Induction of heat-shock response in mouse fibroblasts harboring reporter construct encoding enhanced green fluorescent protein at 5 uM after overnight incubation by fluorescence assay; type: functional, cell-based
Outline: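 Stably transfected reporter fibroblasts (EGFP driven by a minimal consensus heat-shock element) were seeded at 20 000 cells/well and left to attach overnight. Serial 2-fold dilutions of compound were added in triplicate, with DMSO vehicle (≤0.1%) as the negative control. After overnight incubation the cells were rinsed and read in PBS at Ex 485/Em 525 nm. Mean fluorescence ± SD was expressed relative to DMSO.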

MCF7 = test: Cytotoxicity against human MCF7 cells after 72 hrs by resazurin/AlamarBlue dye-based fluorescence assay; type: functional, cell-based; conditions: MCF7, 72 h; outline: as §2

SMILES | IC50 (SF-268) [nM] | IC50 (PC-3M) [nM] | IC50 (NCI-H460) [nM] | IC50 (MDA-MB-231) [nM] | Activity (Fibroblast [7]) | also measured
CC(C)C[C@@H](C=O)NC(=O)[C@H](CC(C)C)NC(=O)[C@H](CC(C)C)NC(=O)OCc1ccccc1 (Cbz-Leu-Leu-Leu-aldehyde) |  |  |  |  |  | inhibition (Homo sapiens [1]): Active
C[C@H]1CCC/C=C/C(=O)c2c(O)cc(O)cc2CC(=O)O1 [DEHYDROCURVULARIN] | 4730 | 4510 | 3570 | > 5000 |  | inhibition (Homo sapiens [2]): Active; inhibition (Homo sapiens [3]): Active; Activity (Fibroblast [4]): Active; inhibition (Homo sapiens [5]): Active
C[C@H]1CCC/C=C/C(=O)c2c(O)c(Cl)c(O)c(Cl)c2CC(=O)O1 |  |  |  |  | Active | inhibition [6]: Active
C[C@H]1CCC/C=C/C(=O)c2c(cc(O)c(Cl)c2O)CC(=O)O1 | 1410 | 1710 | 1450 | 2950 | Active | IC50 (MCF7): 1990 nM
COc1cccc2c1C(=O)c1c(O)c3c(c(O)c1C2=O)C[C@@](O)(C(=O)CO)C[C@@H]3O[C@H]1C[C@H](N)[C@H](O)[C@H](C)O1 [DOXORUBICIN] |  | 240 |  |  |  | 

Reference: ChEMBL document CHEMBL4033611, “Chlorinated Dehydrocurvularins and Alterperylenepoxide A from Alternaria sp. AST0039, a Fungal Endophyte of Astragalus lentiginosus” (J Nat Prod, 2017)
